Calls of active or inactive are those of the source. The rule behind the calls is not given here.
Tests used:
Streptococcus sobrinus [1] = test: Antibacterial activity against Streptococcus sobrinus ATCC 33478 assessed as growth inhibition at 1.25 to 10 ug/ml after 24 hrs by microplate dilution assay; assay type: functional, organism-based
Streptococcus mutans [2] = test: Antibacterial activity against Streptococcus mutans ATCC 25175 assessed as growth inhibition at 1.25 to 10 ug/ml after 24 hrs by microplate dilution assay; assay type: functional, organism-based
Prevotella intermedia [3] = test: Antibacterial activity against Prevotella intermedia ATCC 25611 assessed as growth inhibition at 1.25 to 10 ug/ml after 24 hrs by microplate dilution assay; assay type: functional, organism-based
In short: (§1)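 Todd Hewitt broth with hemin (10 μg/mL) and vitamin K (1 μg/mL). 24-h cultures were diluted to OD660 0.2 and mixed 1:1 with serial dilutions in broth (compounds 10 to 1.25 μg/mL; penicillin G 2.5 to 0.00625 μg/mL). Plates were incubated 24 h at 37 °C anaerobically (N2–H2–CO2 75:10:15), then OD660 was read against no-compound control wells. Triplicates were given as mean ± SD; Student's t test was applied when inhibition was ≥20%.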

Streptococcus mutans [4] = test: Antibacterial activity against Streptococcus mutans ATCC 25175 assessed as growth inhibition at 10 ug/ml after 24 hrs by microplate dilution assay; assay type: functional, organism-based
Fusobacterium nucleatum [5] = test: Antibacterial activity against Fusobacterium nucleatum ATCC 25586 assessed as growth inhibition at 1.25 to 10 ug/ml after 24 hrs by microplate dilution assay; assay type: functional, organism-based; in short: as §1
Porphyromonas gingivalis [6] = test: Antibacterial activity against Porphyromonas gingivalis ATCC 33277 assessed as growth inhibition at 1.25 to 10 ug/ml after 24 hrs by microplate dilution assay; assay type: functional; in short: as §1
Streptococcus sobrinus [7] = test: Antibacterial activity against Streptococcus sobrinus ATCC 33478 assessed as growth inhibition at 10 ug/ml after 24 hrs by microplate dilution assay; assay type: functional, organism-based
Streptococcus mutans [8] = test: Antibacterial activity against Streptococcus mutans ATCC 25175 assessed as growth inhibition at 0.00625 to 2.5 ug/ml after 24 hrs by microplate dilution assay; assay type: functional, organism-based
Streptococcus sobrinus [9] = test: Antibacterial activity against Streptococcus sobrinus ATCC 33478 assessed as growth inhibition at 0.00625 to 2.5 ug/ml after 24 hrs by microplate dilution assay; assay type: functional, organism-based
Porphyromonas gingivalis [10] = test: Antibacterial activity against Porphyromonas gingivalis ATCC 33277 assessed as growth inhibition at 0.00625 to 2.5 ug/ml ug/ml after 24 hrs by microplate dilution assay; assay type: functional; in short: as §1
Fusobacterium nucleatum [11] = test: Antibacterial activity against Fusobacterium nucleatum ATCC 25586 assessed as growth inhibition at 0.00625 to 2.5 ug/ml ug/ml after 24 hrs by microplate dilution assay; assay type: functional, organism-based; in short: as §1
Prevotella intermedia [12] = test: Antibacterial activity against Prevotella intermedia ATCC 25611 assessed as growth inhibition at 0.00625 to 2.5 ug/ml ug/ml after 24 hrs by microplate dilution assay; assay type: functional, organism-based; in short: as §1

SMILES	growth inhibition (GI) (Streptococcus sobrinus [1])	growth inhibition (GI) (Streptococcus mutans [2])	growth inhibition (GI) (Prevotella intermedia [3])	further results
COc1c(CC=C(C)C)c(O)cc2oc(=O)c(-c3ccc(O)cc3O)cc12	inactive	inactive	Active	–
COc1c(CC=C(C)C)c(O)cc2c1C[C@H](c1ccc(O)c(CC=C(C)C)c1O)CO2	–	–	Active	growth inhibition (GI) (Streptococcus mutans [4]): Active; growth inhibition (GI) (Fusobacterium nucleatum [5]): Active; growth inhibition (GI) (Porphyromonas gingivalis [6]): Active; growth inhibition (GI) (Streptococcus sobrinus [7]): Active
COc1cc2c(c(OC)c1CC=C(C)C)C[C@H](c1ccc(O)cc1O)CO2	inactive	inactive	Active	–
CC(C)=CCc1cc(-c2coc3cc(O)cc(O)c3c2=O)c(O)cc1O	inactive	inactive	Active	–
COc1cc2c(c(OC)c1CC=C(C)C)C[C@H](C1=CC(=O)C(O)=C(CC=C(C)C)C1=O)CO2	inactive	inactive	Active	–
COc1cc2oc(=O)c(-c3ccc(O)cc3O)cc2c(OC)c1CC=C(C)C	inactive	inactive	Active	–
CC1(C)S[C@@H]2[C@H](NC(=O)Cc3ccccc3)C(=O)N2[C@H]1C(=O)O	–	–	–	growth inhibition (GI) (Streptococcus mutans [8]): Active; growth inhibition (GI) (Streptococcus sobrinus [9]): Active; growth inhibition (GI) (Porphyromonas gingivalis [10]): Active; growth inhibition (GI) (Fusobacterium nucleatum [11]): Active; growth inhibition (GI) (Prevotella intermedia [12]): Active

Reference: ChEMBL document CHEMBL1926597, “Isoflavonoids and coumarins from Glycyrrhiza uralensis: antibacterial activity against oral pathogens and conversion of isoflavans into isoflavan-quinones during purification” (J Nat Prod, 2011)
